In the library only some 2.1% were active in any assay of this set; here they are far more common.
MEKK3 PB1 HTS: modulators (inhibitors or enhancers) of MEK5 binding to human MEKK3 PB1 domain. Q99759. bead-based flow cytometry, Alexa488-MEK5 binding to MEKK3; actives lie on both sides; 0 = blocked by unlabeled MEK5, 100 = vehicle. binding response (% of control), % at 10 µM. 1.4% of 290,000 active. AID 1529;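 active means binding response more than 3 SD above or below the average of its plate-row segment, actives on both sides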;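 further: Alexa488 bead fluorescence after subtracting the streptavidin-only scavenger bead signal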
Target sequence (Q99759 whole entry, looked up, the tested form may be a part): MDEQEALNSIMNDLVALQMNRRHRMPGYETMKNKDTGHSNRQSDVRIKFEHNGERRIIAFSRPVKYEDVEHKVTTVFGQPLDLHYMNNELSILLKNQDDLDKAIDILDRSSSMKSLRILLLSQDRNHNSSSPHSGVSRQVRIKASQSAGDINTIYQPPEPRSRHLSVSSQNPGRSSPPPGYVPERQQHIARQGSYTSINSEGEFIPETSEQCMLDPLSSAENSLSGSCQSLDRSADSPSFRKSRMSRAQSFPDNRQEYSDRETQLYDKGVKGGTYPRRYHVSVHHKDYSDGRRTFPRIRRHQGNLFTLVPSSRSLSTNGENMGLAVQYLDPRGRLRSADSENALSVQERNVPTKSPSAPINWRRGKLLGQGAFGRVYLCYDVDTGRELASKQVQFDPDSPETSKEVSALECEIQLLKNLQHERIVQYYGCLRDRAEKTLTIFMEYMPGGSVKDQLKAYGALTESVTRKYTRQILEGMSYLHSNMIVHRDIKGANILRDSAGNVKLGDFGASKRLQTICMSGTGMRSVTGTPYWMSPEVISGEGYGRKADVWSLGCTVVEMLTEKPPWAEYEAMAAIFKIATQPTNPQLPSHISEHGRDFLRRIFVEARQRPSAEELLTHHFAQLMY
GSK3beta inhib: human GSK3beta kinase inhibition. P49841. GST-GSK3beta kinase, ADP-Glo luminescence, 60 min; active compounds read low. 0.038% of 300,000 active. activity score (negative = inhibition), % at 10 µM. AID 2097;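 active means more than half of replicate wells score below -50%, meaning over 50% inhibition versus plate controls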;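 further: 0% = median DMSO wells and -100% = median GW8510 positive control wells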
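Assay system: GST-tagged human GSK3beta kinase, cell-free; Input: 1.6 ng GSK3beta; Medium: Tris/MgCl2 kinase buffer; Timing: 60 min enzyme reaction, room temperature; Signal: ADP-Glo luminescence quantifying ADP generated by kinase; Evaluation: score relative to plate controls; Benchmarks: DMSO neutral wells and GW8510 at 20 µM as positive.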
MEKK2 WT-MEK5: raises or lowers MEK5 binding to wildtype human MEKK2 PB1 domain; Q9Y2U5; bead flow cytometry, Alexa488-MEK5 binding to MEKK2 WT; actives lie on both sides; binding response (% of control), % at 10 µM; 1.1% of 290,000 active; AID 1531; in the data active means binding response below about 67% or above about 130%
GSK3A inh: inhibitors of human GSK-3 alpha kinase. P49840. ADP-Glo luminescence, 60 min. inhibition, % at 10 µM. 0.1% of 320,000 active. AID 2650;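 active means more than half of replicates show inhibition above 20%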;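 further: GST-tagged GSK-3 alpha with peptide substrate and 25 µM ATP; 0% = DMSO neutral wells and 100% = GW8510 positive control wells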
STK33 inh: human STK33 kinase inhibition | purified STK33, MBP phosphorylation, ADP-Glo luminescence | inhibition, % at 10 µM | 0.073% of 320,000 active | AID 2661;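 active means inhibition at or above 25%, using the most active replicate where run in duplicate; inactive means inhibition below 25%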
MEKK2mut PB1 HTS: signal of MEK5 binding to mutant human MEKK2 PB1 domain; bead flow cytometry, Alexa488-MEK5 binding to MEKK2 mutant; percent response, % at 10 µM; 0.35% of 290,000 active; in the data active means percent response above about 24%, passing the limit was not always enough
MEKK2wt confirm: raises or lowers MEK5 binding to wildtype human MEKK2, retest. binding response (% of control), % at 10 µM. bead flow cytometry, Alexa488-MEK5 binding to MEKK2 WT; actives lie on both sides. 2.4% of 5,900 active. AID 1892. shares compounds with MEKK3 PB1 HTS; in the data active means binding response below about 16% or above about 210%; inactive means in between
MEKK2mut confirm: signal of MEK5 binding to mutant human MEKK2, retest; shares compounds with MEKK3 PB1 HTS; bead flow cytometry, Alexa488-MEK5 binding to MEKK2 mutant; percent response, % at 10 µM; 2% of 5,900 active; in the data active means percent response mostly above about 71%, no sharp cut-off; inactive means mostly below about 38%;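 further: higher means compound restores mutant binding toward wildtype level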
MEKK3 confirm: MEKK3-MEK5 PB1 inhibition, single concentration confirmation. 1.8% of 5,900 active. binding response (% of control), % at 10 µM. bead flow cytometry, Alexa488-MEK5 binding to MEKK3; active compounds read low. shares compounds with MEKK3 PB1 HTS;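 active means binding response below 72% of control, or above a set upper limit, though filed actives all read lower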;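 further: 100% = DMSO only wells and 0% = binding blocked by excess unlabeled MEK5; lower values mean stronger disruption of MEK5 binding to MEKK3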
* = called active by the depositor; nt = no result given; [ ] = remark or other dose.

SMILES | MEKK3 PB1 HTS | GSK3beta inhib | MEKK2 WT-MEK5 | GSK3A inh | STK33 inh | MEKK2mut PB1 HTS | MEKK2wt confirm | MEKK2mut confirm | MEKK3 confirm
C[N+]1(CCC(=O)c2ccccc2)CCCCC1 | 2.0*[inhibitor] | 3 | 2.0*[inhibitor] | 0 | 1 | -13 | 117 | 11 | 114
COc1ccc(N2C(=O)CC(Sc3ncccc3C(=O)O)C2=O)cc1 (stereo not given) | 101 | 4 | 102 | 4 | 5 | 0 | nt | nt | nt
O=C(Nc1ccc(S(=O)(=O)Nc2ncccn2)cc1)C(F)(F)F | 105 | nt | 105 | -2 | -4 | 3 | nt | nt | nt
Cc1cc(=O)[nH]c(SC(C(=O)O)c2ccccc2)n1 (stereo not given) | 101 | 1 | 99 | -1 | 1 | -1 | nt | nt | nt
Clc1ccc(CSc2nnc(-c3ccncc3)o2)cc1 | 90 | -48 | 94 | 10 | -1 | -3 | nt | nt | nt
Cc1c(NC(=O)C2CC(c3ccc(F)cc3)=NO2)c(=O)n(-c2ccccc2)n1C (stereo not given) | 9.0*[inhibitor] | 0 | 17*[inhibitor] | -2 | 1 | -38 | 104 | 7 | 102
O=C(COC(=O)CCN1C(=O)/C(=C\C=C\c2ccccc2)SC1=S)Nc1cc(F)ccc1F | 92 | 4 | 58*[inhibitor] | 0 | -2 | -34 | 68 | -18 | 94
CCc1cc2c(-c3ccccc3)cc(=O)oc2cc1OCC(=O)NCC1CCC(C(=O)O)CC1 (stereo not given) | 96 | 4 | 90 | -1 | -2 | -1 | nt | nt | nt
CCC(CC)NC(=O)COC(=O)c1ccc(OCc2ccc(C(C)=O)cc2OC)c(OC)c1 | 97 | -7 | 98 | 2 | -2 | -2 | nt | nt | nt
C=CCNS(=O)(=O)c1cccc2cc(C(=O)O)c(O)cc12 | 134* | -2 | 136* | nt | 1 | 9 | 97 | -2 | 96
CCCNCC1C(Oc2ccc(Cl)cc2Cl)C(=O)N1c1cccc(C)c1C (stereo not given) | 136* | 1 | 135 | 0 | 0 | 4 | 128 | 12 | 98
Cn1c(=O)oc2cc(S(=O)(=O)N3CCN(c4ccccn4)CC3)ccc21 | 50*[inhibitor] | 2 | 64 | 0 | 0 | -9 | 108 | 13 | 111
Cn1ncc(Cl)c(Oc2ccccc2)c1=O | 103 | 0 | 103 | -3 | -1 | 3 | nt | nt | nt
Cc1cccc(NC(=S)NCCc2c[nH]c3ccccc23)c1 | 128* | -8 | 101 | -5 | -2 | -1 | 107 | 6 | 104
O=C(NCc1ccccc1)C1=C[C@@H](c2coc3ccccc3c2=O)C[C@@H](OCc2ccc(CO)cc2)O1 | 97 | 0 | 105 | 1 | 0 | 3 | nt | nt | nt

Compound activity from PubChem.
